Measured values collected from several papers.
Protocols differ between the studies behind these lines.
Target: Serine/threonine-protein kinase DCLK3 (DCLK3, Homo sapiens, UniProt Q9C098)
One construct used (Q9C098 1-648): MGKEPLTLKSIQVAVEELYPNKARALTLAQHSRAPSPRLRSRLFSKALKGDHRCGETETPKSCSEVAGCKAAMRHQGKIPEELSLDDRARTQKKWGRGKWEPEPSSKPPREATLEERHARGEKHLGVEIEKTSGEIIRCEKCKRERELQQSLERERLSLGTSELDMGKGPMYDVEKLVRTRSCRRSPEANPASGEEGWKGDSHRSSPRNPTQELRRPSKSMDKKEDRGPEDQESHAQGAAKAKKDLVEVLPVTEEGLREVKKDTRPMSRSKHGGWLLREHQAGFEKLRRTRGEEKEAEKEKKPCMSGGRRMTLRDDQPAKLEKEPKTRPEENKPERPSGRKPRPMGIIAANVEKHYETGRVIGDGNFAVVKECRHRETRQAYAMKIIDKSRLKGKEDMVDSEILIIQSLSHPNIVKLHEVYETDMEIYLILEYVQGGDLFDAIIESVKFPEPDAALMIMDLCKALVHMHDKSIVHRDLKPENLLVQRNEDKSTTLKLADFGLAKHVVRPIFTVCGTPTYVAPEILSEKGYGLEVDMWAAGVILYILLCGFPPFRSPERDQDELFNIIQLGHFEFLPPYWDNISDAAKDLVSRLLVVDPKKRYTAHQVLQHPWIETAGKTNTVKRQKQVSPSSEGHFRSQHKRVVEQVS

SMILES	test	conditions	remaining binding [%]
O=C(c1ccc(Nc2nccc(-c3cc4ccccc4s3)n2)cc1)N1CCC(N2CCCC2)CC1	binding, competition with immobilised ligand	1 µM	45
COc1cnc(Nc2cccc(S(N)(=O)=O)c2)nc1N1CCN(c2ccccc2)CC1	binding, competition with immobilised ligand	1 µM	71
O=C(N1CCS(=O)(=O)CC1)N1C[C@H](c2ccc(OC(F)(F)F)cc2)C[C@H](c2nc(C3CC3)no2)C1	cell-free assay, competition with immobilised ligand	1 µM	100
O=C(NCC1CCOCC1)c1n[nH]cc1NC(=O)c1c(F)cccc1F	binding, competition with immobilised ligand	1 µM	61
CN(C)c1ncnc(-c2ccc3nc(Nc4cc(CN5CCN(C(=O)CC(F)(F)F)CC5)ccn4)[nH]c3c2)c1Cl	cell-free assay, competition with immobilised ligand	1 µM	92
CN(CCCC(F)(F)F)c1nccc(-c2cnn3ncccc23)n1	binding	1 µM	85
N#CC1(c2ccccn2)CCN(Cc2cc(C(=O)N3CCCC3)c(=O)n3ccccc23)CC1	cell-free assay, competition with immobilised ligand	1 µM	100
CN(C)c1ncc(F)c(-c2cnn3ncccc23)n1	binding	1 µM	100
CN([C@@H]1CCc2c(CC(=O)O)c3ccccc3n2C1)S(=O)(=O)c1ccc(F)cc1	cell-free assay, competition with immobilised ligand	1 µM	99
CCN1CCN(Cc2ccc(C(=O)Nc3ccc(C)c(Oc4ccc5c(c4)CC(=O)N5)c3)cc2C(F)(F)F)CC1	binding, competition with immobilised ligand	1 µM	100
O=C(NS(=O)(=O)c1ccc(NCC2CCOCC2)c([N+](=O)[O-])c1)c1ccc(N2CCN(Cc3ccc(C(F)(F)F)cc3-c3ccc(Cl)cc3)CC2)cc1Oc1cnc2[nH]ccc2c1	cell-free assay, competition with immobilised ligand	1 µM	93
c1cnn2ncc(-c3ccnc(N4CCC45COC5)n3)c2c1	binding	1 µM	100
CNC(=O)c1ccc(Nc2ncc(C(F)(F)F)c(NCc3nccnc3N(C)S(C)(=O)=O)n2)cc1	cell-free assay, competition with immobilised ligand	0.1 µM	67
C[C@@H](c1ccc(-n2cnc3c(N)ncnc32)cc1)N1CCc2nn(C)c(Cc3ccccc3)c2C1=O	binding, competition with immobilised ligand	0.1 µM	85
O=C(c1ccc(Nc2ncc(Cl)c(-c3ccc(Cl)s3)n2)cc1)N1CCC(N2CCCC2)CC1	binding, competition with immobilised ligand	1 µM	14
CC1CCCN1c1nccc(-c2cnn3ncccc23)n1 (stereo not drawn)	binding	1 µM	100
Nc1ncc2c(n1)-c1c([nH]c3ccc(C#CC4CC4)cc13)CCCC2	binding, competition with immobilised ligand	1 µM	100
C[C@H]1CCN(c2nccc(-c3cnn4ncccc34)n2)C1	binding	1 µM	93
Cc1cnc(Nc2ccc(C(=O)N3CCC(N4CCCC4)CC3)cc2)nc1-c1cc2ccccc2s1	binding, competition with immobilised ligand	1 µM	0.5
N[C@H]1CCN(c2nccc(-c3cnn4ncccc34)n2)C1	binding	1 µM	100
c1cncc(-c2cccc(Nc3nccc(NC4CCCCC4)n3)c2)c1	binding, competition with immobilised ligand	10 µM	80
